ChEMBL document CHEMBL5724801, “EUbOPEN Chemogenomics Library - Multiplex” (2024)
Several values for one entry are separate records, joined by “and”; a condition that tells them apart may be missing. Identical values can stand only once.

Test system: HEK-293T
Assay: Multiplex assay against HEK293T
Assay type: toxicity, cell-based
Conditions: human
Summary of the method: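 Imaging took place on a CQ1 microscope at 37°C and 5% CO2 once compound had been added to live cells stained at seeding with Hoechst33342, BioTracker Green Microtubule Cytoskeleton Dye, MitoTracker Red and Annexin V Alexa Fluor 680. CellPathfinder machine-learning gating classed cells as Hoechst high-intensity objects or normal cells, classed normal cells as having healthy, pyknosed or fragmented nuclei, and classed pyknosed cells as mitotic or apoptotic. Tubulin, mitochondrial-mass and membrane-permeability phenotypes are per cents of the healthy-nucleus cells.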

[1] = 12 h, 1 µM, compound concentration 1 uM
[2] = 12 h, 10 µM, compound concentration 10 uM
[3] = 24 h, 1 µM, compound concentration 1 uM
[4] = 24 h, 10 µM, compound concentration 10 uM
[5] = 48 h, 1 µM, compound concentration 1 uM
[6] = 48 h, 10 µM, compound concentration 10 uM

## CCCCC1=NC2(CCCC2)C(=O)N1Cc1ccc(-c2ccccc2-c2nnn[nH]2)cc1 [IRBESARTAN]
[1]
  Population Apoptotic (%): 24% and 28%
  Population Fragmented Nuclei (%): 9% and 8%
  Population Healthy Nuclei (%): 79% and 78%
  Population Hoechst High Intensity Objects (%): 9% and 4%
  Population Membrane Permeable-Phenotype (%): 0%
  Population Mitochondria Different-Phenotype (%): 34% and 63%
  Population Mitotic Cells (%): 75% and 71%
  Population Normal (%): 91% and 95%
  Population Pyknosed Nuclei (%): 10% and 12%
  Population Tubulin-Different-Phenotype (%): 17% and 20%
  Total Cell Count: 500 and 353
[2]
  Population Apoptotic (%): 50% and 56%
  Population Fragmented Nuclei (%): 7% and 6%
  Population Healthy Nuclei (%): 70% and 78%
  Population Hoechst High Intensity Objects (%): 5% and 13%
  Population Membrane Permeable-Phenotype (%): 2% and 0%
  Population Mitochondria Different-Phenotype (%): 46% and 66%
  Population Mitotic Cells (%): 50% and 43%
  Population Normal (%): 94% and 86%
  Population Pyknosed Nuclei (%): 22% and 15%
  Population Tubulin-Different-Phenotype (%): 50% and 33%
  Total Cell Count: 219 and 351
[3]
  Population Apoptotic (%): 31% and 34%
  Population Fragmented Nuclei (%): 9%
  Population Healthy Nuclei (%): 79% and 80%
  Population Hoechst High Intensity Objects (%): 4% and 7%
  Population Membrane Permeable-Phenotype (%): 0%
  Population Mitochondria Different-Phenotype (%): 24% and 45%
  Population Mitotic Cells (%): 68% and 65%
  Population Normal (%): 95% and 92%
  Population Pyknosed Nuclei (%): 10% and 9%
  Population Tubulin-Different-Phenotype (%): 15% and 14%
  Total Cell Count: 625 and 456
[4]
  Population Apoptotic (%): 27% and 41%
  Population Fragmented Nuclei (%): 6% and 11%
  Population Healthy Nuclei (%): 77%
  Population Hoechst High Intensity Objects (%): 3% and 10%
  Population Membrane Permeable-Phenotype (%): 1% and 0%
  Population Mitochondria Different-Phenotype (%): 37% and 49%
  Population Mitotic Cells (%): 72% and 58%
  Population Normal (%): 96% and 89%
  Population Pyknosed Nuclei (%): 15% and 11%
  Population Tubulin-Different-Phenotype (%): 32% and 22%
  Total Cell Count: 287 and 434
[5]
  Population Apoptotic (%): 29% and 23%
  Population Fragmented Nuclei (%): 11% and 9%
  Population Healthy Nuclei (%): 81% and 84%
  Population Hoechst High Intensity Objects (%): 3% and 2%
  Population Membrane Permeable-Phenotype (%): 0% and 1%
  Population Mitochondria Different-Phenotype (%): 21% and 19%
  Population Mitotic Cells (%): 70% and 76%
  Population Normal (%): 96% and 97%
  Population Pyknosed Nuclei (%): 7% and 6%
  Population Tubulin-Different-Phenotype (%): 15% and 8%
  Total Cell Count: 958 and 705
[6]
  Population Apoptotic (%): 25% and 46%
  Population Fragmented Nuclei (%): 15% and 12%
  Population Healthy Nuclei (%): 75% and 80%
  Population Hoechst High Intensity Objects (%): 1% and 3%
  Population Membrane Permeable-Phenotype (%): 0%
  Population Mitochondria Different-Phenotype (%): 21% and 26%
  Population Mitotic Cells (%): 75% and 53%
  Population Normal (%): 98% and 96%
  Population Pyknosed Nuclei (%): 9% and 6%
  Population Tubulin-Different-Phenotype (%): 15%
  Total Cell Count: 473 and 684

## COC(=O)C1=C(C)NC(C)=C(C(=O)OC(C)C)C1c1cccc2nonc12 (configuration not stated) [ISRADIPINE]
[1]
  Population Apoptotic (%): 14.42% and 4.72%
  Population Fragmented Nuclei (%): 2.79% and 5.84%
  Population Hoechst High Intensity Objects (%): 0%
  Population Membrane Permeable-Phenotype (%): 0%
  Population Mitochondria Different-Phenotype (%): 37.14% and 47.83%
  Population Mitotic Cells (%): 85.58% and 95.28%
  Population Normal (%): 100%
  Population Pyknosed Nuclei (%): 32.2% and 77.37%
  Total Cell Count: 323 and 137
[2]
  Population Apoptotic (%): 3.97% and 9.29%
  Population Fragmented Nuclei (%): 0.97% and 1.28%
  Population Hoechst High Intensity Objects (%): 0.32% and 0%
  Population Membrane Permeable-Phenotype (%): 0.65% and 0%
  Population Mitochondria Different-Phenotype (%): 39.61% and 35.71%
  Population Mitotic Cells (%): 96.03% and 90.71%
  Population Normal (%): 99.68% and 100%
  Population Pyknosed Nuclei (%): 49.03% and 89.74%
  Total Cell Count: 309 and 156
[3]
  Population Apoptotic (%): 10.81% and 2.08%
  Population Fragmented Nuclei (%): 3.28% and 3.47%
  Population Healthy Nuclei (%): 76.5% and 41.04%
  Population Hoechst High Intensity Objects (%): 0% and 1.14%
  Population Membrane Permeable-Phenotype (%): 2.62% and 1.41%
  Population Mitochondria Different-Phenotype (%): 16.9% and 15.49%
  Population Mitotic Cells (%): 89.19% and 97.92%
  Population Normal (%): 100% and 98.86%
  Population Pyknosed Nuclei (%): 20.22% and 55.49%
  Population Tubulin-Different-Phenotype (%): 7.62% and 1.41%
[4]
  Population Apoptotic (%): 14.52% and 14.29%
  Population Fragmented Nuclei (%): 1% and 1.72%
  Population Hoechst High Intensity Objects (%): 0.5% and 0%
  Population Membrane Permeable-Phenotype (%): 1.48% and 0%
  Population Mitochondria Different-Phenotype (%): 27.68% and 22.58%
  Population Mitotic Cells (%): 85.48% and 85.71%
  Population Normal (%): 99.5% and 100%
  Population Pyknosed Nuclei (%): 31.08% and 80.46%
  Population Tubulin-Different-Phenotype (%): 40.59% and 25.81%
  Total Cell Count: 401 and 174
[5]
  Population Apoptotic (%): 8.94% and 17.46%
  Population Fragmented Nuclei (%): 4.71% and 1.73%
  Population Healthy Nuclei (%): 86.76% and 76.47%
  Population Hoechst High Intensity Objects (%): 0% and 1.03%
  Population Membrane Permeable-Phenotype (%): 5.91% and 5.88%
  Population Mitochondria Different-Phenotype (%): 13.5% and 15.84%
  Population Mitotic Cells (%): 91.06% and 82.54%
  Population Normal (%): 100% and 98.97%
  Population Pyknosed Nuclei (%): 8.52% and 21.8%
[6]
  Population Apoptotic (%): 9.09% and 15.38%
  Population Fragmented Nuclei (%): 2.12% and 2.49%
  Population Healthy Nuclei (%): 83.92% and 48.96%
  Population Hoechst High Intensity Objects (%): 0.14% and 0%
  Population Membrane Permeable-Phenotype (%): 6.22% and 3.39%
  Population Mitochondria Different-Phenotype (%): 41.85% and 34.75%
  Population Mitotic Cells (%): 90.91% and 84.62%
  Population Normal (%): 99.86% and 100%
  Total Cell Count: 710 and 241

## CN1[C@@H](CC(=O)c2ccccc2)CCC[C@H]1C[C@H](O)c1ccccc1.Cl [LOBELINE HYDROCHLORIDE]
[1]
  Population Apoptotic (%): 5.84% and 10.26%
  Population Fragmented Nuclei (%): 1.05% and 2.84%
  Population Hoechst High Intensity Objects (%): 0.52% and 0%
  Population Membrane Permeable-Phenotype (%): 0%
  Population Mitochondria Different-Phenotype (%): 33.04% and 30%
  Population Mitotic Cells (%): 94.16% and 89.74%
  Population Normal (%): 99.48% and 100%
  Population Pyknosed Nuclei (%): 40.31% and 82.98%
  Total Cell Count: 384 and 141
[2]
  Population Apoptotic (%): 13.08% and 13.61%
  Population Fragmented Nuclei (%): 4.88% and 1.1%
  Population Healthy Nuclei (%): 49.83% and 17.68%
  Population Hoechst High Intensity Objects (%): 0% and 0.55%
  Population Membrane Permeable-Phenotype (%): 0.7% and 0%
  Population Mitochondria Different-Phenotype (%): 17.48% and 37.5%
  Population Mitotic Cells (%): 86.92% and 86.39%
  Population Normal (%): 100% and 99.45%
  Population Pyknosed Nuclei (%): 45.3% and 81.22%
  Total Cell Count: 287 and 182
[3]
  Population Apoptotic (%): 12.24% and 13.68%
  Population Fragmented Nuclei (%): 2.04% and 2.68%
  Population Healthy Nuclei (%): 74.92% and 33.56%
  Population Hoechst High Intensity Objects (%): 0%
  Population Membrane Permeable-Phenotype (%): 1.67% and 0%
  Population Mitochondria Different-Phenotype (%): 11.3% and 14%
  Population Mitotic Cells (%): 87.76% and 86.32%
  Population Normal (%): 100%
  Population Pyknosed Nuclei (%): 23.04% and 63.76%
  Population Tubulin-Different-Phenotype (%): 10.46% and 6%
[4]
  Population Apoptotic (%): 16.35% and 24.8%
  Population Fragmented Nuclei (%): 2.39% and 1.53%
  Population Healthy Nuclei (%): 69.95% and 34.69%
  Population Hoechst High Intensity Objects (%): 0%
  Population Membrane Permeable-Phenotype (%): 1.52% and 1.47%
  Population Mitochondria Different-Phenotype (%): 18.63% and 22.06%
  Population Mitotic Cells (%): 83.65% and 75.2%
  Population Normal (%): 100%
  Population Pyknosed Nuclei (%): 27.66% and 63.78%
  Population Tubulin-Different-Phenotype (%): 12.55% and 11.76%
  Total Cell Count: 376 and 196
[5]
  Population Apoptotic (%): 7.27% and 13.92%
  Population Fragmented Nuclei (%): 2.75% and 1.71%
  Population Healthy Nuclei (%): 84.62% and 53.14%
  Population Hoechst High Intensity Objects (%): 0%
  Population Membrane Permeable-Phenotype (%): 5.33% and 1.08%
  Population Mitochondria Different-Phenotype (%): 11.75% and 19.35%
  Population Mitotic Cells (%): 92.73% and 86.08%
  Population Normal (%): 100%
[6]
  Population Fragmented Nuclei (%): 2.84% and 1.89%
  Population Healthy Nuclei (%): 86.48% and 58.49%
  Population Hoechst High Intensity Objects (%): 0% and 0.75%
  Population Membrane Permeable-Phenotype (%): 2.5% and 0%
  Population Mitochondria Different-Phenotype (%): 30.22% and 37.42%
  Population Mitotic Cells (%): 94.68% and 75.24%
  Population Normal (%): 100% and 99.25%
